Here are results for seven compounds from ChEMBL document CHEMBL1144701, “Synthesis and anti-HIV1 biological activity of novel 5''-ATSAO compounds” (Bioorg Med Chem, 2008).

The test system of data set [1] is Human immunodeficiency virus 1. Briefly: Antiviral activity against HIV1 3B in CEM cells assessed as inhibition of virus-induced cytopathogenicity after 4 days. Format: functional, organism-based. Particulars: Human immunodeficiency virus 1, 3B, CCRF-CEM, 96 h. The method, boiled down: (§1)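 CEM cells at 4 × 10⁵/mL infected with about 100 CCID₅₀ per mL of cell suspension (HIV-1 IIIB or HIV-2 ROD). Infected suspension mixed 1:1 with serial compound dilutions. Giant cell formation scored microscopically after 4 days. EC₅₀ is the concentration inhibiting virus-induced cytopathicity by 50%.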
In general terms: Damage to the host cells serves as the signal in cytopathic effect assays.

Data set [2] concerns Human immunodeficiency virus 2. Briefly: Antiviral activity against HIV2 ROD in CEM cells assessed as inhibition of virus-induced cytopathogenicity after 4 days. Format: functional, organism-based. The note with it: Human immunodeficiency virus 2, ROD, CCRF-CEM, 96 h. The method in brief:
as §1

Data set [3] can be described thus: Cytotoxicity against mock-infected human CEM cells assessed as reduction of cell viability after 4 days. It is filed as cell-based. The note with it: mock-infected CEM (CCRF-CEM) cells. The method in brief: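 Mock-infected CEM cells, plated as in the parallel infection assay at 4 × 10⁵/mL, mixed 1:1 with serial compound dilutions. CC₅₀ is the concentration reducing the number of viable cells by 50%.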

The subject of data set [4] is Human immunodeficiency virus 1. Briefly: Antiviral activity against HIV1 in MT4 cells. The note with it: Human immunodeficiency virus 1, MT4. Format: functional, organism-based.

For `Cc1cn([C@@H]2O[C@H](CO[Si](C)(C)C(C)(C)C)[C@@]3(NS(=O)(=O)C(c4ccccc4)=C3N)[C@H]2O[Si](C)(C)C(C)(C)C)c(=O)n(C)c1=O`, the EC50 in data set [1] and in data set [2] was greater than 50 µM throughout. Further, the CC50 (usually the concentration giving 50% cytotoxicity) at 96 h in data set [3] was no less than 10 µM.
As to `Cc1cn([C@@H]2O[C@H](CO[Si](C)(C)C(C)(C)C)[C@]3(C(N)=C(c4ccccc4)S(=O)(=O)N3C)[C@H]2O[Si](C)(C)C(C)(C)C)c(=O)n(C)c1=O`, the EC50 in data set [1] and in data set [2] was greater than 2 µM in each case. Besides, the CC50 at 96 h in data set [3] was determined as 10.9 µM.
Regarding `Cc1cn([C@@H]2O[C@H](CO[Si](C)(C)C(C)(C)C)[C@@]3(OS(=O)(=O)C=C3N)[C@H]2O[Si](C)(C)C(C)(C)C)c(=O)[nH]c1=O`, in data set [2], the half-maximal effective concentration (EC50) (as a rule, the concentration at which the effect is half-maximal) is greater than 4 µM. In addition, the half-maximal cytotoxic concentration (CC50) at 96 h in data set [3] came to 16 µM.
`Cc1cn([C@@H]2O[C@H](CO[Si](C)(C)C(C)(C)C)[C@@]3(NS(=O)(=O)C(c4ccccc4)=C3N)[C@H]2O[Si](C)(C)C(C)(C)C)c(=O)n(C(=O)OC(C)(C)C)c1=O`: the EC50 is greater than 50 µM in data set [1] and 30 µM in data set [2]. In addition, the 50% cytotoxic concentration (CC50) at 96 h in data set [3] is no less than 10 µM.
For the compound `Cc1cn([C@@H]2O[C@H](CO[Si](C)(C)C(C)(C)C)[C@@]3(NS(=O)(=O)C=C3N)[C@H]2O[Si](C)(C)C(C)(C)C)c(=O)[nH]c1=O`, the EC50 in data set [1] is 0.33 µM; in data set [2], greater than 100 µM; in data set [4] it was 0.13 µM. Moreover, the 50% cytotoxic concentration (CC50) at 96 h in data set [3] was found to be 19.1 µM.
With `Cc1cn([C@@H]2O[C@H](CO[Si](C)(C)C(C)(C)C)[C@@]3(NS(=O)(=O)C(c4ccccc4)=C3N)[C@H]2O[Si](C)(C)C(C)(C)C)c(=O)[nH]c1=O`, the 50% effective concentration (EC50) in data set [1] and in data set [2] was no less than 2 µM each time. Moreover, the CC50 at 96 h in data set [3] was no less than 10 µM.
On to `CCn1c(=O)c(C)cn([C@@H]2O[C@H](CO[Si](C)(C)C(C)(C)C)[C@@]3(NS(=O)(=O)C(c4ccccc4)=C3N)[C@H]2O[Si](C)(C)C(C)(C)C)c1=O`, for which the concentration giving a half-maximal response (EC50) in data set [1] and in data set [2] was greater than 50 µM in each case. Further, the CC50 at 96 h in data set [3] was no less than 10 µM.
